In the library only some 3% were active in any assay of this set; here they are far more common.
5HT1a ag: agonists of human 5-HT1a serotonin receptor; 65,000 compounds, 0.56% hits; CHO 5-HT1a Ga15 NFAT-bla reporter, FRET ratio; 0% basal, 100% maximal reference agonist; P08908; activation, % at 10 µM;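 active = activation above the screen-wide mean activation plus 3 SD, cut at about 19% in these data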;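 note: 0% = DMSO wells and 100% = 5-CT at EC100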
5HT1E antag: 5-HT1E (human) receptor antagonism; CHO 5-HT1E Ga15 NFAT-bla reporter, FRET, antagonist; inhibition, % at 6 µM; 65,000 compounds, 0.99% hits; AID 571;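 active = inhibition above a set limit, the mean inhibition across every tested compound plus 3 SD, cut at about 29% in these data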;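 note: signal is the 460 over 535 nm emission ratio of beta-lactamase substrate; 0% = agonist plus DMSO wells and 100% = wells without agonist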
HTR1E agonist: agonists of human 5-HT1E serotonin receptor | AID 574 | activation, % at 6 µM | 65,000 compounds, 0.69% hits | CHO 5-HT1E Ga15 NFAT-bla reporter, FRET; 0% DMSO wells, 100% control agonist wells;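 active = activation above a set limit, the screen-wide mean activation plus 3 SD, cut at about 8.5% in these data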;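 note: 100% = positive control agonist at 1 µM giving full maximal response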
5-HT1A blocker: blocks the human serotonin 5-HT1a receptor; P08908; CHO 5-HT1a Ga15 NFAT-bla reporter, antagonist mode; inhibition, % at 10 µM; 62,000 compounds, 0.68% hits;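 active = inhibition above the mean of all tested compounds plus 3 SD, cut at about 43% in these data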;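 note: receptor stimulated by 5-CT agonist at 100 nM near EC80; beta-lactamase reporter measured by ratiometric fluorescence of a cleavable substrate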
S1P3 ag: agonists of human S1P3 receptor; 60,000 compounds, 0.1% hits; activation, % at 4.5 µM; S1P3 NFAT-BLA reporter cells, agonism, FRET ratio; relative to 1 µM S1P, basal subtracted; AID 373; Q99500;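 active = activation above the screen-wide mean plus 3 SD, cut at about 4.5% in these data, passing the limit was not always enough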
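Measure – % activation relative to 1 µM S1P (100%), per plate · System – stable CHO line with human S1P3, Gα16, NFAT-BLA reporter · Timing – cells plated overnight, compound 4 h 37 °C, substrate 2 h RT · Technique – fluorescent BLA substrate, ex 405 nm, em 460/535 nm ratio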
S1P1 ag pot: activates or potentiates agonism at human S1P1 receptor | P21453 | activation, % at 9.5 µM | S1P1 CRE-bla cells, forskolin, beta-lactamase FRET, potentiator mode; S1P1 agonist co-added at EC20, 2 nM; 100% = saturating reference agonist, 0% = basal | 56,000 compounds, 0.57% hits;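 active = activation above a cutoff set at the mean activation of all tested compounds plus 3 SD, cut at about 54% in these data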;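 note: forskolin at 4 µM as EC80 and the EC20 agonist is SEW2871; 100% = SEW2871 at its EC100 plus forskolin at EC80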
Target sequence (P21453 whole entry, looked up): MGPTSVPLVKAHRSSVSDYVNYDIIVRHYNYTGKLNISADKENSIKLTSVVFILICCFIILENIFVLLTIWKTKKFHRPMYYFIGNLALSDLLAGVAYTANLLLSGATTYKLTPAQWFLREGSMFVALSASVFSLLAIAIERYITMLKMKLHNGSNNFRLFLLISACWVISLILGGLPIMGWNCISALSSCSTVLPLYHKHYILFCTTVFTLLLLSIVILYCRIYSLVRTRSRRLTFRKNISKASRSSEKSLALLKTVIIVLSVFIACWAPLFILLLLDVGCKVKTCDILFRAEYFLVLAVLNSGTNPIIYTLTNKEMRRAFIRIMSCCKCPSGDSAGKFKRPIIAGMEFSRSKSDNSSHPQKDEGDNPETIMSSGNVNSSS
Active calls of the source: *.

`O=C(Cc1ccccc1)Nc1ccc(NC(=O)c2ccco2)nc1` gave 5HT1a ag -4, 5HT1E antag 13, HTR1E agonist 0, 5-HT1A blocker 1, S1P3 ag 0 and S1P1 ag pot -12.
For O=C(OC1CCOC1=O)c1ccc2ncsc2c1 (stereo unspecified) the results were 5HT1a ag -2, 5HT1E antag -2, HTR1E agonist 0, 5-HT1A blocker 1, S1P3 ag 1 and S1P1 ag pot 1.
For COC(=O)C1=CN(C(C)C)C=C(C(=O)OC)C1c1cccc(OC)c1 the results were 5HT1a ag 23*, 5HT1E antag -5, HTR1E agonist 5, 5-HT1A blocker -21, S1P3 ag 2 and S1P1 ag pot -25.
Screening COc1ccc(-c2nnc(SCc3nnc(-c4ccc(Cl)cc4)o3)n2-c2ccccc2)cc1 returned 5HT1a ag 1, 5HT1E antag -8, HTR1E agonist 3, 5-HT1A blocker 15, S1P3 ag -1 and S1P1 ag pot 10.
`COc1cccc(OCCN2CCN(c3ncnc4c3cnn4-c3ccccc3)CC2)c1` gave 5HT1a ag 6, 5HT1E antag -10, HTR1E agonist 0, S1P3 ag -4 and S1P1 ag pot -1.
For C1CCC(c2nn3c(-c4n[nH]c5c4CCC5)nnc3s2)CC1 the results were 5HT1a ag -3, 5HT1E antag 16, HTR1E agonist 0, 5-HT1A blocker -11, S1P3 ag 0 and S1P1 ag pot -54.
Screening O=C(Nc1nc2ccccc2n1CCOc1ccccc1)c1ccco1 returned 5HT1a ag 0, 5HT1E antag 0, HTR1E agonist 0, 5-HT1A blocker 48*, S1P3 ag 0 and S1P1 ag pot 9.
Screening Cc1cc(C(=O)CSc2nnc(-c3ccco3)o2)c(C)n1CC1COc2ccccc2O1 (stereo unspecified) returned 5HT1a ag 30*, 5HT1E antag -1, HTR1E agonist 1, 5-HT1A blocker -1, S1P3 ag -1 and S1P1 ag pot 17.
`CC(=O)NCc1ccc(-c2csc(N)n2)s1` gave 5HT1a ag -3, 5HT1E antag -9, HTR1E agonist 14*, 5-HT1A blocker -12, S1P3 ag 1 and S1P1 ag pot -12.
CCCOc1ccccc1Cn1c(=O)oc2ccc(C)cc21 was read as 5HT1a ag -2, 5HT1E antag 14, HTR1E agonist -1 and 5-HT1A blocker 44*.
`CCOC(=O)CSc1nc(C2CC2)nc2ccccc12` gave 5HT1a ag -1, 5HT1E antag -1, HTR1E agonist -1, 5-HT1A blocker 13, S1P3 ag -1 and S1P1 ag pot 5.
`CCOC(=O)c1ccc(N=c2sc(C(=O)OC)cc(=O)n2Cc2ccco2)cc1` gave 5HT1a ag -2, 5HT1E antag 12, HTR1E agonist 0, 5-HT1A blocker 30, S1P3 ag -1 and S1P1 ag pot 31.
Screening O=c1cc(O)c2c(=O)n3c4c(cccc4c2o1)CCC3 returned 5HT1a ag -2, 5HT1E antag -5, HTR1E agonist 0, 5-HT1A blocker 5, S1P3 ag -1 and S1P1 ag pot 6.
For COc1ccc(-c2noc(-c3cc(C)cc(C)c3)n2)cc1OC the results were 5HT1a ag -2, 5HT1E antag -7, HTR1E agonist 0, 5-HT1A blocker 6, S1P3 ag 0 and S1P1 ag pot 106*.
For Cc1nn(-c2ccccc2)c(Cl)c1C(=O)N1CCN(c2ncnc3c2cnn3-c2ccccc2)CC1 the results were 5HT1a ag 0, 5HT1E antag 56*, HTR1E agonist -1, 5-HT1A blocker 63*, S1P3 ag -1 and S1P1 ag pot 28.
For CCN(CC)CC(=O)Nc1cc(C)c2c(=O)oc3ccccc3c2n1 the results were 5HT1a ag 4, 5HT1E antag -13, HTR1E agonist 1, 5-HT1A blocker -15, S1P3 ag 0 and S1P1 ag pot -30.
CC(=O)NC1C(=O)N(CCc2ccccc2)c2ccccc21 (stereo unspecified) was read as 5HT1a ag 0, 5HT1E antag 0, HTR1E agonist 14*, 5-HT1A blocker 17, S1P3 ag -1 and S1P1 ag pot -13.
`O=C(CSc1nc2ccccc2o1)Nc1nc2ccccc2s1` gave 5HT1a ag -1, 5HT1E antag 1, HTR1E agonist -1, 5-HT1A blocker -5, S1P3 ag 1 and S1P1 ag pot -9.
For Cc1ccc2c(c1)C1OCCC1C1N2C(=O)C2C(C(=O)O)C3C=CC21O3 (stereo unspecified) the results were 5HT1a ag 21*, 5HT1E antag -1, HTR1E agonist 0, 5-HT1A blocker 6, S1P3 ag -1 and S1P1 ag pot -5.
For CCOC(=O)c1c(-c2ccc(C)o2)csc1NC(=O)CSc1nnnn1-c1ccccc1 the results were 5HT1a ag 0, 5HT1E antag -14, HTR1E agonist 1, 5-HT1A blocker 18, S1P3 ag -1 and S1P1 ag pot -25.
O=C(CSc1nc(-c2cccs2)cc(C(F)(F)F)n1)NCc1ccco1 was read as 5HT1a ag -3, 5HT1E antag 4, HTR1E agonist 0, 5-HT1A blocker 4, S1P3 ag -1 and S1P1 ag pot -1.
For CC(=O)Nc1ccc2nc(-c3cccnc3)[nH]c2c1 the results were 5HT1a ag -2, 5HT1E antag -5, HTR1E agonist 17* and 5-HT1A blocker -6.
For CCSc1ccccc1C(=O)Nc1cc(C)on1 the results were 5HT1a ag -2, 5HT1E antag -3, HTR1E agonist 14*, 5-HT1A blocker -1 and S1P3 ag -1.
Screening CC1=C(C(=O)OC2CCCC2)C(c2ccc(C)o2)C2=C(CC(c3cccs3)CC2=O)N1 (stereo unspecified) returned 5HT1a ag 0, 5HT1E antag 39*, HTR1E agonist 0, 5-HT1A blocker 45*, S1P3 ag -2 and S1P1 ag pot 14.
`Cc1ccc(-c2csc3ncnc(Sc4nnc(CN5CCCCCC5=O)o4)c23)cc1` gave 5HT1a ag -3, 5HT1E antag 48*, HTR1E agonist 0, 5-HT1A blocker 76*, S1P3 ag -2 and S1P1 ag pot 93*.
For CCOc1cc(-c2cc(-c3ccc(N)cc3)nc(N)c2C#N)ccc1O the results were 5HT1a ag 6, 5HT1E antag 30*, HTR1E agonist 2, 5-HT1A blocker 4, S1P3 ag 1 and S1P1 ag pot 0.
`O=C(CCN1CCN(c2ccc(F)cc2)CC1)Nc1ccc(F)cc1` gave 5HT1a ag 0, 5HT1E antag 4, HTR1E agonist -1, 5-HT1A blocker 36, S1P3 ag -1 and S1P1 ag pot -22.
Screening COc1ccc(C(=O)Nc2ccc(Cl)cc2C(=O)NCc2ccco2)cc1OC returned 5HT1a ag -4, 5HT1E antag 40*, HTR1E agonist 0, 5-HT1A blocker 5, S1P3 ag -2 and S1P1 ag pot -32.

From PubChem BioAssay
